Test results reported in ChEMBL document CHEMBL1155439, “Transient receptor potential ankyrin 1 (TRPA1) channel as emerging target for novel analgesics and anti-inflammatory agents” (J Med Chem, 2010).

Experiments:
[1] = target: T1, Transient receptor potential cation channel subfamily A member 1 (Rattus norvegicus, UniProt Q6RI86); experiment: Agonist activity at rat TRPA1 channel expressed in HEK293 cells assessed as increase in intracellular calcium influx; assay type: functional, cell-based
T1 sequence (Q6RI86 whole entry): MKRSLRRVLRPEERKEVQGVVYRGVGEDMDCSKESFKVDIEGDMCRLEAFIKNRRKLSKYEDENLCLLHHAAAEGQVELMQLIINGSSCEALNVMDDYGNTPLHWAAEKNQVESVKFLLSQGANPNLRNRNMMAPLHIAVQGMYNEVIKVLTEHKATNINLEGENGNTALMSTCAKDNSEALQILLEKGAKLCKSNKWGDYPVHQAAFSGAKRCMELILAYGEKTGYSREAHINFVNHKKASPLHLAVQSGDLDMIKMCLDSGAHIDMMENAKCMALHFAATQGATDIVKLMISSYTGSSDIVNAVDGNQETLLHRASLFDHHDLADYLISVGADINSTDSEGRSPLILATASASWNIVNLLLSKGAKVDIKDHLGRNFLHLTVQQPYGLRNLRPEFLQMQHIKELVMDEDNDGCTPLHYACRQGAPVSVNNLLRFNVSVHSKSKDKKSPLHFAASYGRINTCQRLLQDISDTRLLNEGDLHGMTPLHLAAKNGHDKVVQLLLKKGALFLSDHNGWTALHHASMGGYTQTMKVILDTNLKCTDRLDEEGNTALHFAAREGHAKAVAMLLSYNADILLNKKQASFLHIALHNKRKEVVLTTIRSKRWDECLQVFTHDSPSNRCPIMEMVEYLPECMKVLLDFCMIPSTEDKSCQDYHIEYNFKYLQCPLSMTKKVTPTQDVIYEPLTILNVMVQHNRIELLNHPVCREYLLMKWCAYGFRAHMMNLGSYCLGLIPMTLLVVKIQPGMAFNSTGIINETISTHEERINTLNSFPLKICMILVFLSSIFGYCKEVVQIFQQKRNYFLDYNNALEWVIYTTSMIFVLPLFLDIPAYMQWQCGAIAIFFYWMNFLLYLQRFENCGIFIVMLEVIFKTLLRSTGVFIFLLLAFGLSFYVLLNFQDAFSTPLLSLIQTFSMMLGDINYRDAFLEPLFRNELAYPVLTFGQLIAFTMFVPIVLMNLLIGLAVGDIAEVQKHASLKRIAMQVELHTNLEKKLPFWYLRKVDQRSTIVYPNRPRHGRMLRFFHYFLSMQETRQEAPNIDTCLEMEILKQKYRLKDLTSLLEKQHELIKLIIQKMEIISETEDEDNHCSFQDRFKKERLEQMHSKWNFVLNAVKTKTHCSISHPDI

[2] = target: T1, Transient receptor potential cation channel subfamily A member 1; experiment: Agonist activity at TRPA1 channel in rat DRG neurons assessed as increase in intracellular calcium influx; assay type: functional, cell-based
[3] = target: T2, Transient receptor potential cation channel subfamily A member 1 (Homo sapiens, UniProt O75762); experiment: Agonist activity at human TRPA1 channel expressed in CHO cells assessed as increase in intracellular calcium levels; assay type: functional, cell-based
T2 sequence (O75762 whole entry): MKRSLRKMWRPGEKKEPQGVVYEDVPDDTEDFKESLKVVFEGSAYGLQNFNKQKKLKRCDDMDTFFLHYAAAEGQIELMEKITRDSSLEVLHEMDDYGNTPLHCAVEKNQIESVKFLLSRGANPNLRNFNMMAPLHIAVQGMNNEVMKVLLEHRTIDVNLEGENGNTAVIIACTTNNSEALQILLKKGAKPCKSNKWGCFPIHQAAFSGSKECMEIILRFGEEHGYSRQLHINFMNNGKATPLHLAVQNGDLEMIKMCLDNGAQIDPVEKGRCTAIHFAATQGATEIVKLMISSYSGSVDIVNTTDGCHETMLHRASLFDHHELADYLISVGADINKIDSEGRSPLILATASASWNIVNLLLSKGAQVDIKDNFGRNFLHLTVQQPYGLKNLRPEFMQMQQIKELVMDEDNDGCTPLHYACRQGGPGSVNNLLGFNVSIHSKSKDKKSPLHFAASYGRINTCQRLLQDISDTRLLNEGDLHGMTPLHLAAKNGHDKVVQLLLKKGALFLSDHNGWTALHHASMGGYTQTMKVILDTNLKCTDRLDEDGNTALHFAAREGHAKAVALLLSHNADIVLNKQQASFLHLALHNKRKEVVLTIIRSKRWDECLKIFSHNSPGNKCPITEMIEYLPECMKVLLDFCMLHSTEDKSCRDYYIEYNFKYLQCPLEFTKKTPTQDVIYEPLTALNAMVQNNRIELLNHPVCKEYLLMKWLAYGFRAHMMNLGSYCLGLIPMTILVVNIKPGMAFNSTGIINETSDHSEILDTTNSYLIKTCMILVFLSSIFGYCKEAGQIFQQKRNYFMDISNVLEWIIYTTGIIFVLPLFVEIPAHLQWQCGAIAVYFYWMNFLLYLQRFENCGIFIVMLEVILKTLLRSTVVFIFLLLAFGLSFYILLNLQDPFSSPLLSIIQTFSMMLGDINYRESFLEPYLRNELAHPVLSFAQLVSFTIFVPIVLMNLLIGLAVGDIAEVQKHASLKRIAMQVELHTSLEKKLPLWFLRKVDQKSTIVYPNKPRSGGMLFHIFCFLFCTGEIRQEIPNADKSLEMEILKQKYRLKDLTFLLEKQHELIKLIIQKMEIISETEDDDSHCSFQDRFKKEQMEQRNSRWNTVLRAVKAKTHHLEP

[4] = target: T2, Transient receptor potential cation channel subfamily A member 1; experiment: Activation of TRPA1 channel
Outline: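 Cell lines transfected with TRPA1 and loaded with a calcium-sensitive dye, read on FLIPR. Calcium influx is counted as the change in fluorescence above background. Each material was tested by preincubation or by direct addition. Calcium counts are expressed as a percentage of the control calcium count.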

[5] = target: Transient receptor potential cation channel subfamily V member 1 (Homo sapiens, UniProt Q8NER1); experiment: Activation of TRPV1 channel
Transient receptor potential cation channel subfamily V member 1, sequence (Q8NER1 whole entry): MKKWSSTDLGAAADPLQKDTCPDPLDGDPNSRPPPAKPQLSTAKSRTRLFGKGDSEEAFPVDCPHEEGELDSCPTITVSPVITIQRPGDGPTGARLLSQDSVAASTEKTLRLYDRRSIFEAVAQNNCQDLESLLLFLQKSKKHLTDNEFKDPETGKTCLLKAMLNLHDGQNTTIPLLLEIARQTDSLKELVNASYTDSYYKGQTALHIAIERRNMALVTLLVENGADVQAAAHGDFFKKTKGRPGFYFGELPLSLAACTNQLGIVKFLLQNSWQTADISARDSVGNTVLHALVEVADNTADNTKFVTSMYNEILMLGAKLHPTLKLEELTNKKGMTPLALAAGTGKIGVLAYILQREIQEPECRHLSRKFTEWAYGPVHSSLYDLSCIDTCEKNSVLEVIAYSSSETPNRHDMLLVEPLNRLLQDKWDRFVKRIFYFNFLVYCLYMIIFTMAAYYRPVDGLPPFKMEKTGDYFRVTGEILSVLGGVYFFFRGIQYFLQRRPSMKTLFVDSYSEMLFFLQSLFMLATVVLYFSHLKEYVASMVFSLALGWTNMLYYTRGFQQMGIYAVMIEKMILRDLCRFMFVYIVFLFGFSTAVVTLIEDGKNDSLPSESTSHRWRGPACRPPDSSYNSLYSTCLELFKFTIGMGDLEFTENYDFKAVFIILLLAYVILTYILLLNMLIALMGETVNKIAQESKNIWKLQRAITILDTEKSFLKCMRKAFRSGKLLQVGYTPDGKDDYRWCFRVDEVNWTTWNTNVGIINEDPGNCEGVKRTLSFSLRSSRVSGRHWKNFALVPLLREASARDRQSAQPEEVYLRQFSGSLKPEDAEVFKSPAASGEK

[6] = target: T3, Transient receptor potential cation channel subfamily A member 1 (Mus musculus, UniProt Q8BLA8); experiment: Agonist activity at mouse TRPA1 channel expressed in CHO cells assessed as increase in intracellular calcium influx; assay type: functional, cell-based
T3 sequence (Q8BLA8 whole entry): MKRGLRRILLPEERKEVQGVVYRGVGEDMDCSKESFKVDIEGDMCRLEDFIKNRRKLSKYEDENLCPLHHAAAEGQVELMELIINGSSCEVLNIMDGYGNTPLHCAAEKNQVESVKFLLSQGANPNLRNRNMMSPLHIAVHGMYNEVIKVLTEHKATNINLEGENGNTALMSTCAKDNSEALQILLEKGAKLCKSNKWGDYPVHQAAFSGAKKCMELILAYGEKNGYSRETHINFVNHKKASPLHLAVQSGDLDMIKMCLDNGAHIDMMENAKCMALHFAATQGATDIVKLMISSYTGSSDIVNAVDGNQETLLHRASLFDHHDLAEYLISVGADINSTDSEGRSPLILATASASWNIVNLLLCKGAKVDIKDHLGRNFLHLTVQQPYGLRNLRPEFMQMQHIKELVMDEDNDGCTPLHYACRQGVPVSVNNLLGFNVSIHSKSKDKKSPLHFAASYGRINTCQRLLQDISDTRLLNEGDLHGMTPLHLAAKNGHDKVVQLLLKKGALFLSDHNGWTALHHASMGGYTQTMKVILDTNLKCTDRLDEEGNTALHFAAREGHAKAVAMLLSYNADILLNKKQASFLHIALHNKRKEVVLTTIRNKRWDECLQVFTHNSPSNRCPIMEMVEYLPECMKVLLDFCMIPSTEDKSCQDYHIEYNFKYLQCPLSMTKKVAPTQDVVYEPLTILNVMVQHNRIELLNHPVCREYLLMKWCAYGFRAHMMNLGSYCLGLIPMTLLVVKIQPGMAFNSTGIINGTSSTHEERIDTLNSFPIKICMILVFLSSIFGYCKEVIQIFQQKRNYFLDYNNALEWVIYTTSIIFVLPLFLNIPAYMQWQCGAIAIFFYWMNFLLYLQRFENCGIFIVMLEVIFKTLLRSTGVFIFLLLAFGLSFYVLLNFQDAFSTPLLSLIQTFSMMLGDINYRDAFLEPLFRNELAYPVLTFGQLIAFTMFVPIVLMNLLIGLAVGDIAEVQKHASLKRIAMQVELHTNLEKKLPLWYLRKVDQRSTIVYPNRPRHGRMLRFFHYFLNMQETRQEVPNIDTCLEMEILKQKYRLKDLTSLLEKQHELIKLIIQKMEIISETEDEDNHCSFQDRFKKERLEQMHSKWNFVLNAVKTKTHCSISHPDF

[7] = target: T2, Transient receptor potential cation channel subfamily A member 1; experiment: Antagonist activity at human TRPA1 channel assessed as inhibition of allyl isothiocyanate-induced intracellular calcium influx; assay type: functional, cell-based
[8] = target: T2, Transient receptor potential cation channel subfamily A member 1; experiment: Agonist activity at human TRPA1 channel expressed in HEK293 cells assessed as increase in intracellular calcium influx; assay type: functional, cell-based
[9] = target: T3, Transient receptor potential cation channel subfamily A member 1; experiment: Agonist activity at mouse TRPA1 channel expressed in HEK293 cells assessed as increase in intracellular calcium influx; assay type: functional, cell-based
[10] = target: T3, Transient receptor potential cation channel subfamily A member 1; experiment: Agonist activity at TRPA1 channel in mouse dorsal root ganglion cells assessed as increase in intracellular calcium influx by radiometric Ca2+ imaging; assay type: functional, tissue-based
[11] = target: T2, Transient receptor potential cation channel subfamily A member 1; experiment: Agonist activity at human TRPA1 channel expressed in HEK293 cells assessed as increase in membrane currents; assay type: functional, cell-based
[12] = target: T2, Transient receptor potential cation channel subfamily A member 1; experiment: Antagonist activity at human TRPA1 channel expressed in CHO cells assessed as inhibition of cinnamaldehyde-induced intracellular calcium influx; assay type: functional, cell-based
[13] = target: T2, Transient receptor potential cation channel subfamily A member 1; experiment: Antagonist activity at TRPA1 channel at 10 uM; assay type: functional
[14] = target: T2, Transient receptor potential cation channel subfamily A member 1; experiment: Antagonist activity at TRPA1 channel at 1 uM; assay type: functional
[15] = target: T2, Transient receptor potential cation channel subfamily A member 1; experiment: Activation of human TRPA1 channel
[16] = target: T2, Transient receptor potential cation channel subfamily A member 1; experiment: Antagonist activity at TRPA1 channel; assay type: functional
[17] = target: T2, Transient receptor potential cation channel subfamily A member 1; experiment: Activation of TRPA1 channel expressed in CHO cells assessed as increase in intracellular calcium levels; assay type: cell-based

For `CCCCCc1cc(O)c2c(c1)OC(C)(CCC=C(C)C)C=C2` (stereo not drawn) [CANNABICHROMENE], which EC50 [1] is on record?
Its EC50 is 0.06 µM.

What about the EC50 [2] of the same molecule?
Its EC50 is 34.3 µM.

`CCCCCc1cc(O)c2c(c1)OC(C)(C)[C@@H]1CCC(C)=C[C@@H]21` [DRONABINOL] was tested. Which EC50 [1] did it give?
The EC50 was 0.23 µM.

How did the EC50 [3] turn out when `CC1(C)CCC[C@]2(C)[C@@H](C=O)C(C=O)=CC[C@@H]12` [POLYGODIAL] was run?
The EC50 was 0.059 µM.

For `CCCCC[C@H](O)/C=C/[C@H]1C=CC(=O)[C@H]1C/C=C\CCCC(=O)O`, which EC50 [4] is on record?
The EC50 was 22.4 µM.

For `C/C=C/C=C/C=C\CC/C=C/C(=O)NCC(C)(C)O`, which EC50 [5] is on record?
The EC50 was 1.1 µM.

What about the EC50 [4] of the same molecule?
Its EC50 is 6.6 µM.

`COC(=O)C1=C(C)NC(C)=C([N+](=O)[O-])C1c1ccccc1C(F)(F)F` (stereo not drawn) was tested. Which EC50 [6] did it give?
Its EC50 is 32.7 µM.

`S=C=NCCc1ccccc1` [PHENETHYLISOTHIOCYANATE] was tested. Which EC50 [4] did it give?
The EC50 was 10 µM.

Which IC50 [7] does the source give for `Cn1c(=O)c2c(ncn2CC(=O)Nc2nc(-c3ccccc3)cs2)n(C)c1=O` here?
Its IC50 is less than 1 µM.

For `CC1(C)C[C@H]2C=C(C=O)[C@]3(C=O)C[C@]3(C)[C@H]2C1` [ISOVELLERAL], which EC50 [8] is on record?
The EC50 was 0.59 µM.

What about the EC50 [9] of the same molecule?
Its EC50 is 2.58 µM.

And the EC50 [10]?
Its EC50 is 130 µM.

For `C/C=C/C=O` [CROTONALDEHYDE], which EC50 [4] is on record?
Its EC50 is 16 µM.

Which EC50 [11] does the source give for `CC(C)CN1C(=O)/C(=C/C(=O)O)c2cc(F)ccc21` here?
Its EC50 is 4.63 µM.

`Cn1c(=O)c2c(ncn2CC(=O)Nc2nc(-c3ccccc3F)cs2)n(C)c1=O` was tested. Which IC50 [7] did it give?
Its IC50 is less than 1 µM.

For `Cn1c(=O)c2c(ncn2CC(=O)Nc2nc(-c3cccc(F)c3)cs2)n(C)c1=O`, which IC50 [7] is on record?
The IC50 was less than 1 µM.

`CCC(=N\O)/C(C)=C/c1ccc(C(F)(F)F)nc1` was tested. Which IC50 [12] did it give?
The IC50 was greater than 100 µM.

Which EC50 [8] does the source give for `Cc1ccc(N=C=O)cc1N=C=O` [TOLUENE DIISOCYANATE] here?
The EC50 was 10 µM.

`CCOC(=O)C1=C(C)NC(C)=C(C(=O)OC)C1c1cccc([N+](=O)[O-])c1` (stereo not drawn) [NITRENDIPINE] was tested. Which EC50 [6] did it give?
The EC50 was 3.8 µM.

Which EC50 [3] does the source give for `CC(C)=CCC/C(C)=C/CC/C(C)=C/CSCC(=O)O` [FARNESYLTHIOACETIC ACID] here?
The EC50 was 90 µM.

How did the EC50 [11] turn out when `CN(C)C(=O)/C=C1/C(=O)N(CC2CCCC2)c2c(F)cccc21` was run?
Its EC50 is 3.76 µM.

How did the EC50 [11] turn out when `O=C(O)/C=C1/C(=O)N(Cc2ccccc2)c2ccc(F)cc21` was run?
The EC50 was 4.45 µM.

With `CCc1ccc(-c2csc(NC(=O)Cn3cnc4c3c(=O)n(C)c(=O)n4C)n2)cc1` as the molecule, how does the IC50 [7] read?
Its IC50 is less than 1 µM.

With `COc1cccc(-c2csc(NC(=O)Cn3cnc4c3c(=O)n(C)c(=O)n4C)n2)c1` as the molecule, how does the IC50 [7] read?
The IC50 was less than 1 µM.

Which results are given for `CC(C)c1ccc(NC(=O)Cc2cccc3c2C(=O)N(C)C3=O)cc1`?
inhibition [13]: 21%; inhibition [14]: 18%

Which EC50 [4] does the source give for `CCCCC[C@H](O)/C=C/[C@H]1C=CC(=O)[C@@H]1CCCCCCC(=O)O` [PROSTAGLANDIN A1] here?
Its EC50 is 15.1 µM.

Which EC50 [6] does the source give for `CO/C(O)=C1\C(C)=NC(C)=C([N+](=O)[O-])[C@@H]1c1ccccc1C(F)(F)F` here?
Its EC50 is 20.8 µM.

How did the IC50 [12] turn out when `CCC(=N\O)/C(C)=C/c1cnccc1C` was run?
Its IC50 is greater than 100 µM.

Which EC50 [4] does the source give for `CCCCC/C=C/C=C1/C(=O)C=C[C@@H]1C/C=C\CCCC(=O)O` here?
The EC50 was 5.6 µM.

With `CCC(=N\O)/C(C)=C/c1cnc2ccccc2c1` as the molecule, how does the IC50 [12] read?
Its IC50 is greater than 100 µM.

`S=C=NCc1ccccc1` [BENZYL ISOTHIOCYANATE] was tested. Which EC50 [4] did it give?
Its EC50 is 0.319 µM.

For `C=CCSSCC=C`, which EC50 [3] is on record?
The EC50 was 7.55 µM.

And the EC50 [4]?
The EC50 was 125 µM.

Which EC50 [6] does the source give for `COC(=O)C1=C(C)NC(C)=C(C(=O)OCCN(C)Cc2ccccc2)C1c1cccc([N+](=O)[O-])c1` (stereo not drawn) [NICARDIPINE] here?
Its EC50 is 0.5 µM.

How did the EC50 [15] turn out when `CCCCCC(=O)/C=C/C=O` was run?
The EC50 was 1.9 µM.

How did the IC50 [16] turn out when `CN1C(=O)c2cccc(CC(=O)Nc3nc(-c4ccc(Cl)c(Cl)c4)cs3)c2C1=O` was run?
Its IC50 is 0.25 µM.

What about the inhibition [13] of the same molecule?
Its inhibition is 98%.

What about the inhibition [14] of the same molecule?
Its inhibition is 86%.

`CCCCC[C@H](O)/C=C/[C@H]1C=CC(=O)[C@@H]1C/C=C\CCCC(=O)O` [PROSTAGLANDIN A2] was tested. Which EC50 [4] did it give?
The EC50 was 24 µM.

`C=C(C)C1CC=C(C=O)CC1` (stereo not drawn) was tested. Which EC50 [4] did it give?
The EC50 was 41 µM.

Which EC50 [17] does the source give for `O=C/C=C/c1ccccc1` here?
The EC50 was 6.5 µM.

For `COC(=O)C1=C(C)NC(C)=C(C(=O)OC)C1c1ccccc1[N+](=O)[O-]` [NIFEDIPINE], which EC50 [6] is on record?
Its EC50 is 0.4 µM.

How did the EC50 [4] turn out when `CC(C)CCC(=O)c1ccoc1` [PERILLAKETONE] was run?
Its EC50 is 19.7 µM.

With `CN1CCC[C@H]1c1cccnc1` [NICOTINE] as the molecule, how does the EC50 [4] read?
The EC50 was 17 µM.

Which EC50 [8] does the source give for `Cc1ccc(C(C)C)cc1O` [CARVACROL] here?
Its EC50 is 7 µM.

How did the EC50 [11] turn out when `CC(C)CN1C(=O)/C(=C/C(=O)O)c2cccc(Cl)c21` was run?
Its EC50 is 0.61 µM.
